Source: publication PMC3149845 (The Journal of neuroscience : the official journal of the …, 2011)
Residue numbers refer to the chain shown, from its start. Entries after “also recorded” stand apart in the source; their conditions may differ. Peptide text beside a SMILES is read from it.

Tests used:
hTas1R2:I67S+hTas1R3 = hTas1R2:I67S+hTas1R3 (Homo sapiens, UniProt Q8TE23, I67S); test: Ca2+ mobilization, mutated human receptor; format: cell-based; details: aspartame 10mM, neotame 1mM, sucralose 2 mM; compared with hTas1R2/hTas1R3
hTas1R2:I67S+hTas1R3, sequence (Q8TE23 20-839 I67S, one chain of several): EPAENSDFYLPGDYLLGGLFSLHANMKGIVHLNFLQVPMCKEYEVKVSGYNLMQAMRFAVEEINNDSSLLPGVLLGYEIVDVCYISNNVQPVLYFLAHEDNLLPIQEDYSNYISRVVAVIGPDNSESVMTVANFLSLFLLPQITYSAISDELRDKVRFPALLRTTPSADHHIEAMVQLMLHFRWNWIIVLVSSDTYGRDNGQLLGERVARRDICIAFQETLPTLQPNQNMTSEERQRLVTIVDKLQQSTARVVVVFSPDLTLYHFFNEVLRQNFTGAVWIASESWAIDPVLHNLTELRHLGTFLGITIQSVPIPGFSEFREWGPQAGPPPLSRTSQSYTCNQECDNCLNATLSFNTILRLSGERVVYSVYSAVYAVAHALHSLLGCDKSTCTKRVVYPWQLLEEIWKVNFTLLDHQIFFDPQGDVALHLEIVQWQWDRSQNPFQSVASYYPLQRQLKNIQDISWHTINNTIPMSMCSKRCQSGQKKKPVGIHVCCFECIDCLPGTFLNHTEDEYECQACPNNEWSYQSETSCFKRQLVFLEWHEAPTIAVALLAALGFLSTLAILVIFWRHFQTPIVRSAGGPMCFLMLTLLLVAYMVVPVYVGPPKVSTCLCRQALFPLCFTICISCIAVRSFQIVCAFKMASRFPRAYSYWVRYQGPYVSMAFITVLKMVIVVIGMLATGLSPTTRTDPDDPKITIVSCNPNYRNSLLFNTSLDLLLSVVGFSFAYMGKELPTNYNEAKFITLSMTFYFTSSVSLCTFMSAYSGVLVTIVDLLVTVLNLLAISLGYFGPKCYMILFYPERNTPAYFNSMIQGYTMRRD
How it was run: (§1)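 HEK293E cells grown at 37°C in Opti-MEM with 5% FBS and seeded at 50,000/well. Cells co-lipofected with Tas1R plasmids and Gα16-gust44 (0.06 μg each per well); medium changed at 20 h, assayed 24 h later. Cells loaded 1 h with Fluo-4 AM in HEPES-buffered HBSS. Tastant added at 30 s; fluorescence (ex 488/em 525 nm) read every 2 s for 150 s more. ΔF/F normalised to human receptor maximal sucralose response; mean ± SEM, three independent experiments.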

hTas1R2:S40T+hTas1R3 = molecular target: T1, hTas1R2:S40T+hTas1R3 (Homo sapiens, UniProt Q8TE23, S40T); test: Ca2+ mobilization, mutated human receptor; format: cell-based; details: aspartame 10mM, neotame 1mM, sucralose 2 mM; compared with hTas1R2/hTas1R3
T1 sequence (Q8TE23 20-839 S40T): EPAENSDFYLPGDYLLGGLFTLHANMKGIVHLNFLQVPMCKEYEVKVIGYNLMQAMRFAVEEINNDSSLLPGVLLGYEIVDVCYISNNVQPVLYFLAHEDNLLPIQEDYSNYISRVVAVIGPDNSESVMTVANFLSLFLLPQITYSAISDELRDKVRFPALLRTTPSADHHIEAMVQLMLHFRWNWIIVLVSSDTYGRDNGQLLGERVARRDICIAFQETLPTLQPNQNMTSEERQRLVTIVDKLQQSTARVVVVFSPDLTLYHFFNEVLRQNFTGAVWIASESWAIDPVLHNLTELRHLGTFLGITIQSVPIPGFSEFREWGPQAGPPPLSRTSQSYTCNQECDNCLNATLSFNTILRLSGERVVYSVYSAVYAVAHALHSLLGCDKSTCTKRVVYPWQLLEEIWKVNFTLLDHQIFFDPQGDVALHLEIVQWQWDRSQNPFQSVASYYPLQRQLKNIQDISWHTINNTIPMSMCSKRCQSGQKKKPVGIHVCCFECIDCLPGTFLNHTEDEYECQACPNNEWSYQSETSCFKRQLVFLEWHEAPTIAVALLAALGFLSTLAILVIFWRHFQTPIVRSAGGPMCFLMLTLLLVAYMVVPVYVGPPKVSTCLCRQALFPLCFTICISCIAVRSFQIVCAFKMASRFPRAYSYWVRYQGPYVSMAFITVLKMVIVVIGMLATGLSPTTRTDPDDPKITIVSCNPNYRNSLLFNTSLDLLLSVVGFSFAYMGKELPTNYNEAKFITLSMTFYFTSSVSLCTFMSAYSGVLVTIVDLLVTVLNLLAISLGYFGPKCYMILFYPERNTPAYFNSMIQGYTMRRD
T1 sequence (Q7RTX0 21-852 partner): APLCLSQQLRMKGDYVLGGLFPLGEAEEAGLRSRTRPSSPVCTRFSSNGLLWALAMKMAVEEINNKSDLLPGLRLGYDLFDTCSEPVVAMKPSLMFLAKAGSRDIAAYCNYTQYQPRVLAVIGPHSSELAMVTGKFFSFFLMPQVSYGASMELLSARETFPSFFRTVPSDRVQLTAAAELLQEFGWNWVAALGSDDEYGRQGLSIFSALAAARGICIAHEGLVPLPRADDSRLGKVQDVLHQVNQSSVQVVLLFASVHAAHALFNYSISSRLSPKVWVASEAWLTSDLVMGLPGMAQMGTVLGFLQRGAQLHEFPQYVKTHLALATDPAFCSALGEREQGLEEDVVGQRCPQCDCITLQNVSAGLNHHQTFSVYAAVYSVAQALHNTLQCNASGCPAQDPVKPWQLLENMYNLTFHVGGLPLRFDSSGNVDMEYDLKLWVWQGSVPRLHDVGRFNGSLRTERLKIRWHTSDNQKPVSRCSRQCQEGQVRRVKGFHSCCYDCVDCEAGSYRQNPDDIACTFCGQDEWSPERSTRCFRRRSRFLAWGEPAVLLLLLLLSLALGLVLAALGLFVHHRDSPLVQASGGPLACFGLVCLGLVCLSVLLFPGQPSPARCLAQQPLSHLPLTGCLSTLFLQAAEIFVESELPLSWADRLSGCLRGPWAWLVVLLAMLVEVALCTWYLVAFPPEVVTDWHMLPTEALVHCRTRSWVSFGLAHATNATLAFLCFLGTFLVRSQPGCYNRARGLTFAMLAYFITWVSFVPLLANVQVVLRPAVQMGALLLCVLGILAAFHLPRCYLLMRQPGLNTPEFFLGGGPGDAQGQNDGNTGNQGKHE
How it was run: as §1

hTas1R2/smTas1R3 = molecular target: T2, hTas1R2/smTas1R3 (Homo sapiens, UniProt Q8TE23); test: Ca2+ mobilization, mismatched receptor; format: cell-based, human/squirrel monkey; details: aspartame 10mM, neotame 1mM, sucralose 2 mM, D-tryptophan 5mM, sucrose 150mM; vs control / wild type human receptor
T2 sequence (Q8TE23 20-839): T1 sequence (Q8TE23 20-839 S40T) with T21S
How it was run: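 Transfected HEK293E cells (50,000/well; 0.06 μg Tas1R plasmid and 0.06 μg Gα16-gust44 per well) were medium-changed at 20 h, then loaded after 24 h with 3 μM Fluo-4 AM in HBSS/20 mM HEPES for 1 h. Tastant added 30 s into scan; fluorescence (ex 488/em 525 nm) read every 2 s for 150 s. ΔF/F normalized to the hTas1R2/hTas1R3 sucralose response; three independent experiments; unpaired t test.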

| SMILES | calcium response to sweetener (hTas1R2:I67S+hTas1R3) | calcium response to sweetener (hTas1R2:S40T+hTas1R3) | calcium response to sweetener (hTas1R2/smTas1R3) |
| --- | --- | --- | --- |
| COC(=O)[C@H](Cc1ccccc1)NC(=O)[C@@H](N)CC(=O)O [aspartame, L-α-aspartly-L-phenylalanine methyl ester] (H-Asp-Phe-OMe) | mild phenotype | abolished | able to respond; also recorded: reduced responses |
| COC(=O)[C@H](Cc1ccccc1)NC(=O)[C@H](CC(=O)O)NCCC(C)(C)C [neotame] | slightly reduced response | did not affect significantly | able to respond |
| OC[C@H]1O[C@H](O[C@]2(CCl)O[C@H](CCl)[C@@H](O)[C@@H]2O)[C@H](O)[C@@H](O)[C@H]1Cl [sucralose] |  | significantly reduced | reduced responses |
